Test results taken from ChEMBL document CHEMBL1138747, “Synthesis and structure--activity relationship in a class of indolebutylpiperazines as dual 5-HT(1A) receptor agonists and serotonin reuptake inhibitors” (J Med Chem, 2004).
Values joined by “and” are separate entries in the source; they are usually repeats but may differ in a detail not shown here. Identical values can stand only once.

Experiments:
[1] = biological target: 5-hydroxytryptamine receptor 6 (Rattus norvegicus, UniProt P31388); experiment: Inhibition of rat hydroxytryptamine 6 receptor
D(3) dopamine receptor = D(3) dopamine receptor (Rattus norvegicus, UniProt P19020); experiment: Inhibition of rat dopamine D3 receptor
D(2) dopamine receptor = D(2) dopamine receptor (Rattus norvegicus, UniProt P61169); experiment: Displacement of [3H]spiperone from dopamine D2 receptor of rat striatal membranes; format: cell membranes, Membrane
Procedure, shortened: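 IC50 from 5–10 compound concentrations, each in triplicate, taken as the concentration (nM) giving 50% inhibition of specific radioligand binding.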

[2] = Inhibition of histamine H1 receptor
[3] = biological target: 5-hydroxytryptamine receptor 1D (Rattus norvegicus, UniProt P28565); experiment: Inhibition of rat hydroxytryptamine 1D receptor
[4] = Inhibition of kappa opioid receptor
D(4) dopamine receptor = biological target: T1, D(4) dopamine receptor (Rattus norvegicus, UniProt P30729); experiment: Inhibition of rat dopamine D4 receptor
T1 sequence (P30729 whole entry): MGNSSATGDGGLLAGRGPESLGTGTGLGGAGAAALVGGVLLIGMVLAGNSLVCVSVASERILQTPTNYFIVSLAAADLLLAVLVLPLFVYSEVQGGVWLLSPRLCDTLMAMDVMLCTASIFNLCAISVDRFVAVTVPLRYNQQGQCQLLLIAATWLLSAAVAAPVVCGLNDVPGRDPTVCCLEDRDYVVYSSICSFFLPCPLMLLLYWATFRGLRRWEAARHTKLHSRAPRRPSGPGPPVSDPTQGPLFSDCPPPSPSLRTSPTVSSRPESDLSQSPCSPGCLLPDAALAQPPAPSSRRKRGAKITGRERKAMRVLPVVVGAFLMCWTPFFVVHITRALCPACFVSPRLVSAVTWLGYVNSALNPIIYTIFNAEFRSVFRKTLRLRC

Rattus norvegicus = experiment: Dose required to inhibit ultrasonic vocalisation on peroral administered; format: functional; details: po, read-out: ID50 (the source's name)
Procedure, shortened: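 Rat ultrasonic vocalization test. In a priming session, up to 10 grid-floor shocks were given (1.8 mA, 0.3 s, 20 s apart). Rats not vocalizing on three consecutive trials were excluded. Next day, rats were tested 2 h after dosing: five shocks, then vocalization duration recorded over 3 min. ID50 (dose for half-maximal inhibition) came from dose–response curves.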

[5] = biological target: T2, Serotonin 3 (5-HT3) receptor (Rattus norvegicus, UniProt P35563+Q9JJ16); experiment: Inhibition against rat hydroxytryptamine 3 receptor; format: protein-complex assay
T2 sequence (P35563 whole entry): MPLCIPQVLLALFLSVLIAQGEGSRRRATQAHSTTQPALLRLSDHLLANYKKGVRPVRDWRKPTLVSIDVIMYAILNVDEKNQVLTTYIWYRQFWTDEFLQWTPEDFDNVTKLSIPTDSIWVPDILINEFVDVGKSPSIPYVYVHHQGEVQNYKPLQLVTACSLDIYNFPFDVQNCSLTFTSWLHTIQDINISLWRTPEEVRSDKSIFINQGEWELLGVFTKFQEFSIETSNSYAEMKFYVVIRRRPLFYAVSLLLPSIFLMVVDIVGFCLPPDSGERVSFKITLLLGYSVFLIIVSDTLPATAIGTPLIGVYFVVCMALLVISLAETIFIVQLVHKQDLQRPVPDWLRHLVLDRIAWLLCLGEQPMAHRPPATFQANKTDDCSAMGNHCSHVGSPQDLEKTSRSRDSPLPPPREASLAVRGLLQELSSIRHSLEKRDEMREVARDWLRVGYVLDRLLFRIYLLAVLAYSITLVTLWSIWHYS
T2 sequence (Q9JJ16 whole entry): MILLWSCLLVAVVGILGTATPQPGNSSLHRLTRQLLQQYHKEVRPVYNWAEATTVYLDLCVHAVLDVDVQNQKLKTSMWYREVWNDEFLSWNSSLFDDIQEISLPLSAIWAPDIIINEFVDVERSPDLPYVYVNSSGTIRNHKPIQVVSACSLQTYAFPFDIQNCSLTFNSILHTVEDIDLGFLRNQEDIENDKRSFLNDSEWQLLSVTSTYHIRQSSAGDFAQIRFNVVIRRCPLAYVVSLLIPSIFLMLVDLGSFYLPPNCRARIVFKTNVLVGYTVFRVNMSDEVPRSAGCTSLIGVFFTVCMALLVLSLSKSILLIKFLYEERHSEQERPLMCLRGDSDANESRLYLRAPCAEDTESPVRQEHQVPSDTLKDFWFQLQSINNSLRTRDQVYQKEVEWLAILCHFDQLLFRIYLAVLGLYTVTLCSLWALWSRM

D(2) dopamine receptor, sequence (P61169 whole entry): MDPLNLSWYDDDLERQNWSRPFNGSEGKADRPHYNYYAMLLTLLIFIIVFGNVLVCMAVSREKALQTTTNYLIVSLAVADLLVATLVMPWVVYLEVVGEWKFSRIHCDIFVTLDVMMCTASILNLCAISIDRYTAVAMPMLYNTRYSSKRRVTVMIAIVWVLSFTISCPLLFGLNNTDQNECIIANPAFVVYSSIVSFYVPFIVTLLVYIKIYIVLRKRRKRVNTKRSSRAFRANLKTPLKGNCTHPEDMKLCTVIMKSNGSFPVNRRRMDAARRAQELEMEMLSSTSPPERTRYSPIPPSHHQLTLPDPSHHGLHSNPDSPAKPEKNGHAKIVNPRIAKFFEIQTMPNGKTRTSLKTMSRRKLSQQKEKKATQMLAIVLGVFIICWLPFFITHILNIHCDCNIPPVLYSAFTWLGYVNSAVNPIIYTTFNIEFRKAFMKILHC
5-hydroxytryptamine receptor 1D, sequence (P28565 whole entry): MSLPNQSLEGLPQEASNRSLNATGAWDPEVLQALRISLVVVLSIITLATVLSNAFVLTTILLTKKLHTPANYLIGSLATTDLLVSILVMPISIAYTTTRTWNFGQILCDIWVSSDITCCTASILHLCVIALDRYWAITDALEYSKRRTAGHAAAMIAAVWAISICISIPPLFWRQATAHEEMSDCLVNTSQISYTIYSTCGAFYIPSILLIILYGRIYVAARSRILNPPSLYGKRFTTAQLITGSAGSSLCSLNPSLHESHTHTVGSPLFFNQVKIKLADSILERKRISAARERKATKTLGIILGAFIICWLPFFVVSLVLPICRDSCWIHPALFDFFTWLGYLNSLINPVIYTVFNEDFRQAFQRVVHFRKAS
5-hydroxytryptamine receptor 6, sequence (P31388 whole entry): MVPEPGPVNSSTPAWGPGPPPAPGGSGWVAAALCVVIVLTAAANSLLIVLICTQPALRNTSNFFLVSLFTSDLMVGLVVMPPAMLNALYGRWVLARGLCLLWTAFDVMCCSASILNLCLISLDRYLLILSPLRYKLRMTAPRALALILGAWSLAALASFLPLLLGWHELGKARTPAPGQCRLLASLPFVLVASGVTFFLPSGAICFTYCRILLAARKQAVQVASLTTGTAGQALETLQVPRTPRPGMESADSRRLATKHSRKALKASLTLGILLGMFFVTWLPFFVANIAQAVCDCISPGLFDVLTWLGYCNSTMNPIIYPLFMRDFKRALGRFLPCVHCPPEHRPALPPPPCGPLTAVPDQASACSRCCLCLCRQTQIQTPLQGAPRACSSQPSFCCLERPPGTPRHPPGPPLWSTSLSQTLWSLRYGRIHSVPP
D(3) dopamine receptor, sequence (P19020 whole entry): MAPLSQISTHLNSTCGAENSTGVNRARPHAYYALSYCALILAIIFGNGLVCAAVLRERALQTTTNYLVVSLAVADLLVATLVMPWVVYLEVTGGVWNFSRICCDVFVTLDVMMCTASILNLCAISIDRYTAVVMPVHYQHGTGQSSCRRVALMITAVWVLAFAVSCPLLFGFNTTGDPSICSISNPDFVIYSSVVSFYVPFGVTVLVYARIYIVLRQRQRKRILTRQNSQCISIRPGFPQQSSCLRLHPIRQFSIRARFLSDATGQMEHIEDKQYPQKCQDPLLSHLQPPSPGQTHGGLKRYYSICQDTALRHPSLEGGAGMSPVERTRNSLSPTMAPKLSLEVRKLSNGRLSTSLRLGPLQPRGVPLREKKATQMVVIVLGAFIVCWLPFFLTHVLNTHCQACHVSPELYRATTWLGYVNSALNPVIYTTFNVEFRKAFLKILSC

- IC50 [1]: 3000 nM
- IC50 (D(3) dopamine receptor): 71 nM
- IC50 (D(2) dopamine receptor): 95 nM and 666 nM
- IC50 [2]: 317 nM
- IC50 [3]: 4000 nM
- IC50 [4]: > 1000 nM
- IC50 (D(4) dopamine receptor): 3400 nM
- IC50 [5]: 4300 nM
Compound: N#Cc1ccc2[nH]cc(CCCCN3CCN(c4ccc5oc(C(N)=O)cc5c4)CC3)c2c1 [VILAZODONE]
- ED50 (Rattus norvegicus): 13 mg/kg
